Laboratory results taken from ChEMBL document CHEMBL1806356, “Synthesis, characterization and antimicrobial studies of some new pyrazole incorporated imidazole derivatives” (Eur J Med Chem, 2011).

Key:
Bacillus subtilis [1] = test: Antibacterial activity against Bacillus subtilis assessed as zone of inhibition at 500 ug/ml after 24 hrs by agar diffusion method; type: functional; conditions: read-out: IZ
Procedure, shortened: (§1)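 Well diffusion on Mueller-Hinton agar seeded with 24 h old bacterial cultures. Test compounds were dissolved in DMSO at 1 and 0.5 mg/mL and added to labeled wells. Plates were incubated 24 h at 37 °C. The inhibition zone around each well was measured in mm. Triplicate experiments, standard deviation calculated.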

Salmonella typhimurium [2] = test: Antibacterial activity against Salmonella Typhimurium assessed as zone of inhibition at 500 ug/ml after 24 hrs by agar diffusion method; type: functional, Salmonella enterica subsp. enterica serovar Typhimurium; conditions: Salmonella enterica, read-out: IZ; procedure, shortened: as §1
Salmonella typhimurium [3] = test: Antibacterial activity against Salmonella Typhimurium assessed as zone of inhibition at 1000 ug/ml after 24 hrs by agar diffusion method; type: functional, Salmonella enterica subsp. enterica serovar Typhimurium; conditions: Salmonella enterica, read-out: IZ; procedure, shortened: as §1
Trichophyton rubrum [4] = test: Antifungal activity against Trichophyton rubrum at 500 ug/ml after 72 hrs by agar diffusion method; type: functional; conditions: read-out: DIZ
Procedure, shortened: (§2)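 Fungal spores were suspended in normal saline (one loopful in 3 mL) and lawned on agar plates. Wells were punched with a sterile cork borer and loaded with test compound in DMSO at the different concentrations. A DMSO solvent control was included. Petri dishes were prepared in triplicate and held at 25 °C for 72 h.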

Clostridium perfringens [5] = test: Antibacterial activity against Clostridium perfringens assessed as zone of inhibition at 500 ug/ml after 24 hrs by agar diffusion method; type: functional; conditions: read-out: IZ
Procedure, shortened: (§3)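 Well diffusion on Mueller-Hinton agar seeded with 24 h old cultures. Compounds dissolved in DMSO at 1 and 0.5 mg/mL and added to wells punched with a sterile cork borer, with a DMSO-only control. Plates incubated 24 h at 37 °C. Read-out was the inhibition zone in mm, run in triplicate, standard deviation calculated.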

Pseudomonas aeruginosa [6] = test: Antibacterial activity against Pseudomonas aeruginosa ATCC 27853 assessed as zone of inhibition at 500 ug/ml after 24 hrs by agar diffusion method; type: functional; conditions: ATCC 27853, 24 h, read-out: IZ; procedure, shortened: as §1
Staphylococcus aureus [7] = test: Antibacterial activity against Staphylococcus aureus assessed as zone of inhibition at 1000 ug/ml after 24 hrs by agar diffusion method; type: functional; conditions: read-out: IZ; procedure, shortened: as §1
Bacillus subtilis [8] = test: Antibacterial activity against Bacillus subtilis assessed as zone of inhibition at 1000 ug/ml after 24 hrs by agar diffusion method; type: functional; conditions: read-out: IZ; procedure, shortened: as §1
Aspergillus niger [9] = test: Antifungal activity against Aspergillus niger at 500 ug/ml after 72 hrs by agar diffusion method; type: functional; conditions: read-out: DIZ; procedure, shortened: as §2
Pseudomonas aeruginosa [10] = test: Antibacterial activity against Pseudomonas aeruginosa ATCC 27853 assessed as zone of inhibition at 1000 ug/ml after 24 hrs by agar diffusion method; type: functional; conditions: ATCC 27853, 24 h, read-out: IZ; procedure, shortened: as §1
Trichophyton rubrum [11] = test: Antifungal activity against Trichophyton rubrum at 1000 ug/ml after 72 hrs by agar diffusion method; type: functional; conditions: read-out: DIZ; procedure, shortened: as §2
Aspergillus niger [12] = test: Antifungal activity against Aspergillus niger at 1000 ug/ml after 72 hrs by agar diffusion method; type: functional; conditions: read-out: DIZ; procedure, shortened: as §2
Candida albicans [13] = test: Antifungal activity against Candida albicans at 500 ug/ml after 72 hrs by agar diffusion method; type: functional; conditions: read-out: DIZ; procedure, shortened: as §2
Escherichia coli [14] = test: Antibacterial activity against Escherichia coli ATCC 25922 assessed as zone of inhibition at 1000 ug/ml after 24 hrs by agar diffusion method; type: functional; conditions: ATCC 25922, 24 h, read-out: IZ; procedure, shortened: as §1
Aspergillus flavus [15] = test: Antifungal activity against Aspergillus flavus at 500 ug/ml after 72 hrs by agar diffusion method; type: functional; conditions: read-out: DIZ; procedure, shortened: as §2
Clostridium perfringens [16] = test: Antibacterial activity against Clostridium perfringens assessed as zone of inhibition at 1000 ug/ml after 24 hrs by agar diffusion method; type: functional; conditions: read-out: IZ; procedure, shortened: as §3
Nannizzia gypsea [17] = test: Antifungal activity against Microsporum gypseum at 1000 ug/ml after 72 hrs by agar diffusion method; type: functional; conditions: read-out: DIZ; procedure, shortened: as §2
Aspergillus flavus [18] = test: Antifungal activity against Aspergillus flavus at 1000 ug/ml after 72 hrs by agar diffusion method; type: functional; conditions: read-out: DIZ; procedure, shortened: as §2
Escherichia coli [19] = test: Antibacterial activity against Escherichia coli ATCC 25922 assessed as zone of inhibition at 500 ug/ml after 24 hrs by agar diffusion method; type: functional; conditions: ATCC 25922, 24 h, read-out: IZ; procedure, shortened: as §1
Candida albicans [20] = test: Antifungal activity against Candida albicans at 1000 ug/ml after 72 hrs by agar diffusion method by agar diffusion method; type: functional; conditions: read-out: DIZ; procedure, shortened: as §2
Nannizzia gypsea [21] = test: Antifungal activity against Microsporum gypseum at 500 ug/ml after 72 hrs by agar diffusion method; type: functional; conditions: read-out: DIZ; procedure, shortened: as §2
Staphylococcus aureus [22] = test: Antibacterial activity against Staphylococcus aureus assessed as zone of inhibition at 500 ug/ml after 24 hrs by agar diffusion method; type: functional; conditions: read-out: IZ; procedure, shortened: as §1

Structure (SMILES)	zone of inhibition at 500 µg/mL (Bacillus subtilis [1]) [mm]	zone of inhibition at 500 µg/mL (Salmonella typhimurium [2]) [mm]	zone of inhibition at 1000 µg/mL (Salmonella typhimurium [3]) [mm]	zone of inhibition at 500 µg/mL (Trichophyton rubrum [4]) [mm]	zone of inhibition at 500 µg/mL (Clostridium perfringens [5]) [mm]	zone of inhibition at 500 µg/mL (Pseudomonas aeruginosa [6]) [mm]	zone of inhibition at 1000 µg/mL (Staphylococcus aureus [7]) [mm]	zone of inhibition at 1000 µg/mL (Bacillus subtilis [8]) [mm]	zone of inhibition at 500 µg/mL (Aspergillus niger [9]) [mm]	zone of inhibition at 1000 µg/mL (Pseudomonas aeruginosa [10]) [mm]	zone of inhibition at 1000 µg/mL (Trichophyton rubrum [11]) [mm]	zone of inhibition at 1000 µg/mL (Aspergillus niger [12]) [mm]	zone of inhibition at 500 µg/mL (Candida albicans [13]) [mm]	zone of inhibition at 1000 µg/mL (Escherichia coli [14]) [mm]	zone of inhibition at 500 µg/mL (Aspergillus flavus [15]) [mm]	zone of inhibition at 1000 µg/mL (Clostridium perfringens [16]) [mm]	zone of inhibition at 1000 µg/mL (Nannizzia gypsea [17]) [mm]	zone of inhibition at 1000 µg/mL (Aspergillus flavus [18]) [mm]	zone of inhibition at 500 µg/mL (Escherichia coli [19]) [mm]	zone of inhibition at 1000 µg/mL (Candida albicans [20]) [mm]	further results
c1ccc(-c2ccc(-c3n[nH]cc3-c3nc(-c4ccccc4)c(-c4ccccc4)[nH]3)cc2)cc1	2	3	4	8	1	3	2	3	9	4	9	10	8	3	7	2	5	9	2	9	zone of inhibition at 500 µg/mL (Nannizzia gypsea [21]): 4 mm; zone of inhibition at 500 µg/mL (Staphylococcus aureus [22]): 1 mm
Cc1ccc(-c2n[nH]cc2-c2nc(-c3ccccc3)c(-c3ccccc3)[nH]2)cc1	7	5	6	11	5	4	7	8	9	6	12	10	9	14	9	6	3	10	8	10	zone of inhibition at 500 µg/mL (Nannizzia gypsea [21]): 2 mm; zone of inhibition at 500 µg/mL (Staphylococcus aureus [22]): 6 mm
Clc1cc(-c2n[nH]cc2-c2nc(-c3ccccc3)c(-c3ccccc3)[nH]2)c(Cl)s1	3	6	7	9	7	5	6	4	9	6	10	10	9	6	9	8	5	10	5	10	zone of inhibition at 500 µg/mL (Nannizzia gypsea [21]): 4 mm; zone of inhibition at 500 µg/mL (Staphylococcus aureus [22]): 5 mm
CSc1ccc(-c2n[nH]cc2-c2nc(-c3ccc(Br)cc3)c(-c3ccc(Br)cc3)[nH]2)cc1	4	3	4	7	3	2	3	5	5	3	8	6	11	3	12	4	4	13	2	12	zone of inhibition at 500 µg/mL (Nannizzia gypsea [21]): 3 mm; zone of inhibition at 500 µg/mL (Staphylococcus aureus [22]): 2 mm
Clc1ccc(-c2n[nH]cc2-c2nc(-c3ccc(Br)cc3)c(-c3ccc(Br)cc3)[nH]2)c(Cl)c1	4	3	4	9	2	4	4	5	4	5	10	5	8	5	4	3	4	5	4	9	zone of inhibition at 500 µg/mL (Nannizzia gypsea [21]): 3 mm; zone of inhibition at 500 µg/mL (Staphylococcus aureus [22]): 3 mm
Brc1ccc(-c2nc(-c3c[nH]nc3-c3ccc(-c4ccccc4)cc3)[nH]c2-c2ccc(Br)cc2)cc1	3	2	3	3	1	1	2	4	2	2	4	3	2	3	3	2	2	4	2	3	zone of inhibition at 500 µg/mL (Nannizzia gypsea [21]): 1 mm; zone of inhibition at 500 µg/mL (Staphylococcus aureus [22]): 1 mm
